Values after ≈ are worked out from the molar mass of the structure shown.
Key:
[1] = tested on: Pseudomonas aeruginosa; experiment: Antimicrobial activity against Pseudomonas aeruginosa 1821383 B-E isolated from patient with pyelonephritis assessed as >3-log reduction in urinary bacterial titer after 8 hrs; type: functional, Urine
[2] = tested on: Serratia marcescens; experiment: Antimicrobial activity against Serratia marcescens 2297260 B-U isolated from patient with pyelonephritis assessed as >3-log reduction in urinary bacterial titer after 12 hrs; type: functional, Urine
[3] = tested on: Escherichia coli; experiment: Antimicrobial activity against Escherichia coli 1780064 A-X isolated from patient with pyelonephritis by Etest; type: functional
[4] = tested on: Escherichia coli; experiment: Antimicrobial activity against Escherichia coli 1889647 B-H isolated from patient with pyelonephritis assessed as >3-log reduction in urinary bacterial titer after 20 hrs; type: functional, Urine
Summary of the method: (§1)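 Urine was collected on day 3 of i.v. therapy (steady state) over 4-h intervals from infusion start (0–4 to 20–24 h), stored at –80°C and sterile filtered. It was serially diluted twofold (1:0 up to 1:131,072) in the patient's own pre-dose drug-free urine. Microdilution used a final inoculum of 1.0 x 10^6 to 9.5 x 10^6 CFU/ml, incubated 18 h at 37°C in air. 10 µl was subcultured onto 5% blood Columbia agar for 24 h at 37°C. The bactericidal endpoint was >99.9% (>3-log) kill, reported as a reciprocal titer.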

[5] = tested on: Escherichia coli; experiment: Antimicrobial activity against Escherichia coli 1780064 A-X isolated from patient with pyelonephritis assessed as >3-log reduction in urinary bacterial titer after 12 hrs; type: functional, Urine
Summary of the method: (§2)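 Urine was collected before dosing and on day 3 of i.v. therapy (steady state), in 4-h intervals from infusion start (0–4 to 20–24 h), stored at −80°C and sterile filtered. It was serially diluted twofold (1:0 to 1:131,072) in the patient's drug-free pre-dose urine. Microdilution used an inoculum of 1.0 x 10^6–9.5 x 10^6 CFU/ml, incubated 18 h at 37°C, then subcultured 24 h on blood agar. The endpoint was >99.9% kill, reported as reciprocal titer.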

[6] = tested on: Enterococcus faecalis; experiment: Antimicrobial activity against Enterococcus faecalis 2297262-10 B-V isolated from patient with pyelonephritis assessed as >3-log reduction in urinary bacterial titer after 12 hrs; type: functional, Urine; summary of the method: as §2
[7] = tested on: Escherichia coli; experiment: Antimicrobial activity against Escherichia coli 2062716 B-R isolated from patient with pyelonephritis assessed as >3-log reduction in urinary bacterial titer after 24 hrs; type: functional, Urine
Summary of the method: (§3)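 Patient urine was collected on day 3 of i.v. therapy (steady state) over 4-h intervals after infusion start, stored at –80°C, and sterile filtered. It was twofold serially diluted (1:0 to 1:131,072) in the patient's own pre-dose drug-free urine, inoculated to 1.0 x 10^6–9.5 x 10^6 CFU/ml, and incubated for 18 h at 37°C. Subcultures were grown on blood agar for 24 h. The UBT is the reciprocal of the highest dilution giving >99.9% kill.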

[8] = tested on: Pseudomonas aeruginosa; experiment: Antimicrobial activity against Pseudomonas aeruginosa 1821383 B-E isolated from patient with pyelonephritis assessed as >3-log reduction in urinary bacterial titer after 24 hrs; type: functional, Urine
[9] = tested on: Enterococcus faecalis; experiment: Antimicrobial activity against Enterococcus faecalis 2215767-10 B-S isolated from patient with pyelonephritis assessed as >3-log reduction in urinary bacterial titer after 8 hrs; type: functional, Urine; summary of the method: as §2
[10] = tested on: Enterococcus faecalis; experiment: Antimicrobial activity against Enterococcus faecalis 2297262-10 B-V isolated from patient with pyelonephritis assessed as >3-log reduction in urinary bacterial titer after 16 hrs; type: functional, Urine; summary of the method: as §2
[11] = tested on: Staphylococcus epidermidis; experiment: Antimicrobial activity against Staphylococcus epidermidis 1949822 B-J isolated from patient with pyelonephritis assessed as >3-log reduction in urinary bacterial titer after 20 hrs; type: functional, Urine
[12] = tested on: Escherichia coli; experiment: Antimicrobial activity against Escherichia coli 2062716 B-R isolated from patient with pyelonephritis assessed as >3-log reduction in urinary bacterial titer after 12 hrs; type: functional, Urine; summary of the method: as §3
[13] = tested on: Staphylococcus aureus; experiment: Antimicrobial activity against Staphylococcus aureus 1889640 A-Z isolated from patient with pyelonephritis assessed as >3-log reduction in urinary bacterial titer after 20 hrs; type: functional, Urine
[14] = tested on: Pseudomonas aeruginosa; experiment: Antimicrobial activity against Pseudomonas aeruginosa 1821383 B-E isolated from patient with pyelonephritis assessed as >3-log reduction in urinary bacterial titer after 12 hrs; type: functional, Urine
[15] = tested on: Escherichia coli; experiment: Antimicrobial activity against Escherichia coli 1889646 B-F isolated from patient with pyelonephritis assessed as >3-log reduction in urinary bacterial titer after 8 hrs; type: functional, Urine; summary of the method: as §1
[16] = tested on: Escherichia coli; experiment: Antimicrobial activity against Escherichia coli 1949826 B-L isolated from patient with pyelonephritis by Etest; type: functional
[17] = tested on: Escherichia coli; experiment: Antimicrobial activity against Escherichia coli 1949825 B-K isolated from patient with pyelonephritis assessed as >3-log reduction in urinary bacterial titer after 24 hrs; type: functional, Urine; summary of the method: as §3
[18] = tested on: Escherichia coli; experiment: Antimicrobial activity against Escherichia coli 1949826 B-L isolated from patient with pyelonephritis assessed as >3-log reduction in urinary bacterial titer after 8 hrs; type: functional, Urine; summary of the method: as §3
[19] = tested on: Escherichia coli; experiment: Antimicrobial activity against Escherichia coli 1889645 B-I isolated from patient with pyelonephritis assessed as >3-log reduction in urinary bacterial titer after 24 hrs; type: functional, Urine; summary of the method: as §1
[20] = tested on: Staphylococcus haemolyticus; experiment: Antimicrobial activity against Staphylococcus haemolyticus 1949819 B-M isolated from patient with pyelonephritis assessed as >3-log reduction in urinary bacterial titer after 20 hrs; type: functional, Urine
[21] = tested on: Escherichia coli; experiment: Antimicrobial activity against Escherichia coli 1821385 B-C isolated from patient with pyelonephritis assessed as >3-log reduction in urinary bacterial titer after 12 hrs; type: functional, Urine; summary of the method: as §1
[22] = tested on: Escherichia coli; experiment: Antimicrobial activity against Escherichia coli 2062717 B-P isolated from patient with pyelonephritis assessed as >3-log reduction in urinary bacterial titer after 24 hrs; type: functional, Urine
[23] = tested on: Escherichia coli; experiment: Antimicrobial activity against Escherichia coli 1949825 B-K isolated from patient with pyelonephritis assessed as >3-log reduction in urinary bacterial titer after 20 hrs; type: functional, Urine; summary of the method: as §3
[24] = tested on: Escherichia coli; experiment: Antimicrobial activity against Escherichia coli 2062717 B-P isolated from patient with pyelonephritis assessed as >3-log reduction in urinary bacterial titer after 8 hrs; type: functional, Urine
[25] = tested on: Enterococcus faecalis; experiment: Antimicrobial activity against Enterococcus faecalis 2215770 B-T isolated from patient with pyelonephritis assessed as >3-log reduction in urinary bacterial titer after 20 hrs; type: functional, Urine; summary of the method: as §2
[26] = tested on: Escherichia coli; experiment: Antimicrobial activity against Escherichia coli 2297257 B-W isolated from patient with pyelonephritis assessed as >3-log reduction in urinary bacterial titer after 16 hrs; type: functional, Urine
[27] = tested on: Escherichia coli; experiment: Antimicrobial activity against Escherichia coli 1780063 B-A isolated from patient with pyelonephritis by Etest; type: functional
[28] = tested on: Staphylococcus haemolyticus; experiment: Antimicrobial activity against Staphylococcus haemolyticus 1949819 B-M isolated from patient with pyelonephritis assessed as >3-log reduction in urinary bacterial titer after 4 hrs; type: functional, Urine
[29] = tested on: Escherichia coli; experiment: Antimicrobial activity against Escherichia coli 1949825 B-K isolated from patient with pyelonephritis by Etest; type: functional
[30] = tested on: Escherichia coli; experiment: Antimicrobial activity against Escherichia coli 1949825 B-K isolated from patient with pyelonephritis assessed as >3-log reduction in urinary bacterial titer after 16 hrs; type: functional, Urine; summary of the method: as §3
[31] = tested on: Enterococcus faecalis; experiment: Antimicrobial activity against Enterococcus faecalis 2215770 B-T isolated from patient with pyelonephritis assessed as >3-log reduction in urinary bacterial titer after 24 hrs; type: functional, Urine; summary of the method: as §2
[32] = tested on: Escherichia coli; experiment: Antimicrobial activity against Escherichia coli 2297257 B-W isolated from patient with pyelonephritis by Etest; type: functional
[33] = tested on: Escherichia coli; experiment: Antimicrobial activity against Escherichia coli 1780063 B-A isolated from patient with pyelonephritis assessed as >3-log reduction in urinary bacterial titer after 24 hrs; type: functional, Urine; summary of the method: as §2
[34] = tested on: Escherichia coli; experiment: Antimicrobial activity against Escherichia coli 2297257 B-W isolated from patient with pyelonephritis assessed as >3-log reduction in urinary bacterial titer after 8 hrs; type: functional, Urine

Compound: C[C@H]1COc2c(N3CCN(C)CC3)c(F)cc3c(=O)c(C(=O)O)cn1c23.C[C@H]1COc2c(N3CCN(C)CC3)c(F)cc3c(=O)c(C(=O)O)cn1c23.O [LEVOFLOXACIN]
- urinary bactericidal titer [1]: 128 reciprocal titer
- urinary bactericidal titer [2]: 128 reciprocal titer
- MIC [3]: 0.047 µg/mL
- urinary bactericidal titer [4]: 512 reciprocal titer
- urinary bactericidal titer [5]: 256 reciprocal titer
- urinary bactericidal titer [6]: 0 reciprocal titer
- urinary bactericidal titer [7]: 64 reciprocal titer
- urinary bactericidal titer [8]: 16 reciprocal titer
- urinary bactericidal titer [9]: 0 reciprocal titer
- urinary bactericidal titer [10]: 0 reciprocal titer
- urinary bactericidal titer [11]: 2 reciprocal titer
- urinary bactericidal titer [12]: 512 reciprocal titer
- urinary bactericidal titer [13]: 64 reciprocal titer
- urinary bactericidal titer [14]: 128 reciprocal titer

Compound: C[C@@H](O)[C@H]1C(=O)N2C(C(=O)O)=C(S[C@@H]3CN[C@H](CNS(N)(=O)=O)C3)[C@H](C)[C@H]12 [DORIPENEM]
- urinary bactericidal titer [15]: 32800 reciprocal titer
- MIC [16]: 0.03 µg/mL (≈ 0.0713 µM)
- urinary bactericidal titer [17]: 256 reciprocal titer
- urinary bactericidal titer [18]: 32800 reciprocal titer
- urinary bactericidal titer [19]: 4096 reciprocal titer
- urinary bactericidal titer [20]: 2048 reciprocal titer
- urinary bactericidal titer [21]: 32800 reciprocal titer
- urinary bactericidal titer [22]: 2048 reciprocal titer
- urinary bactericidal titer [23]: 4096 reciprocal titer
- urinary bactericidal titer [24]: 1024 reciprocal titer
- urinary bactericidal titer [25]: 2048 reciprocal titer
- urinary bactericidal titer [26]: 4096 reciprocal titer
- MIC [27]: 0.03 µg/mL (≈ 0.0713 µM)
- urinary bactericidal titer [28]: 512 reciprocal titer
- MIC [29]: 0.03 µg/mL (≈ 0.0713 µM)
- urinary bactericidal titer [30]: 2048 reciprocal titer
- urinary bactericidal titer [31]: 512 reciprocal titer
- MIC [32]: 0.015 µg/mL (≈ 0.0357 µM)
- urinary bactericidal titer [33]: 1024 reciprocal titer
- urinary bactericidal titer [34]: 2048 reciprocal titer

Reference: ChEMBL document CHEMBL1649151, “Urinary bactericidal activity of Doripenem versus that of levofloxacin in patients with complicated urinary tract infections or pyelonephritis” (Antimicrob Agents Chemother, 2009)
